Experimental data of several laboratories.
Compare with care: the assays were run in different laboratories.
Target: Transient receptor potential cation channel subfamily M member 6 (TRPM6, Homo sapiens, UniProt Q9BX84)

| Compound | observed | technique | concentration | remaining binding [%] |
| --- | --- | --- | --- | --- |
| CCCCN(CCCC)C(=O)CN1C[C@H](c2cc(OC)c3c(c2)OCO3)[C@@H](C(=O)O)[C@@H]1CC(C)(C)CCC | cell-free assay | competition with immobilised ligand | 1 µM | 91.6 |
| COc1ncc2cc3ccccc3nc2c1C#N | cell-free assay | competition with immobilised ligand | 5 µM | 92 |
| Nc1ncc2c(n1)-c1c([nH]c3ccc(C#CC4CC4)cc13)CCCC2 | binding | competition with immobilised ligand | 1 µM | 75 |
| CN(c1nccc(-c2cnn3ncccc23)n1)C1CC1 | binding | – | 1 µM | 100 |
| Cc1c[nH]c2nccc(Oc3c(F)cc(Nc4cc(Cl)nc(N)n4)cc3F)c12 | cell-free assay | competition with immobilised ligand | 0.1 µM | 83 |
| Cc1cnc(Nc2ccc(C(=O)N3CCC(N4CCCC4)CC3)cc2)nc1-c1cc2ccccc2s1 | binding | competition with immobilised ligand | 1 µM | 100 |
| O=C(NCC1CCOCC1)c1n[nH]cc1NC(=O)c1c(F)cccc1F | binding | competition with immobilised ligand | 1 µM | 85 |
| F[C@@H]1CCN(c2nccc(-c3cnn4ncccc34)n2)C1 | binding | – | 1 µM | 100 |
| C[C@@H](c1ccc(-n2cnc3c(N)ncnc32)cc1)N1CCc2nn(C)c(Cc3ccccc3)c2C1=O | binding | competition with immobilised ligand | 0.1 µM | 76 |
| O=C(NS(=O)(=O)c1ccc(NCC2CCOCC2)c([N+](=O)[O-])c1)c1ccc(N2CCN(Cc3ccc(C(F)(F)F)cc3-c3ccc(Cl)cc3)CC2)cc1Oc1cnc2[nH]ccc2c1 | cell-free assay | competition with immobilised ligand | 1 µM | 89 |
| CC1CCCN1c1nccc(-c2cnn3ncccc23)n1 (centres unmarked) | binding | – | 1 µM | 100 |
| CS(=O)(=O)N1CCCC(NC(=O)[C@H](CCC2CCCCC2)NC(=O)c2ccc(CNC(=O)c3cnc4ccccn34)cc2)C1 (some centres unmarked) | cell-free assay | competition with immobilised ligand | 0.1 µM | 100 |
| COc1cnc(Nc2cccc(S(N)(=O)=O)c2)nc1N1CCN(c2ccccc2)CC1 | binding | competition with immobilised ligand | 1 µM | 90 |
| N[C@@H]1CCN(c2nccc(-c3cnn4ncccc34)n2)C1 | binding | – | 1 µM | 100 |
| O=C(c1ccc(Nc2ncc(Cl)c(-c3cc4ccccc4s3)n2)cc1)N1CCC(N2CCCC2)CC1 | binding | competition with immobilised ligand | 1 µM | 100 |
| O=C(O)[C@H]1[C@H](Cn2nnc3ccccc3c2=O)CC[C@@H]1C(=O)c1ccc(OCCC2CCOCC2)cc1 | cell-free assay | competition with immobilised ligand | 1 µM | 100 |
| C[C@@H]1CCN(c2nccc(-c3cnn4ncccc34)n2)C1 | binding | – | 1 µM | 91 |
| O=C(NCCCN1CCOCC1)c1ccc(Nc2nccc(-c3cc4ccccc4s3)n2)cc1 | binding | competition with immobilised ligand | 1 µM | 100 |
| CN(CCCC(F)(F)F)c1nccc(-c2cnn3ncccc23)n1 | binding | – | 1 µM | 100 |
| CN(C)C(=O)Cn1cc(-c2nc([C@@](C)(c3ccc(-c4cnc(N)nc4)cc3)C3CC3)no2)cn1 | cell-free assay | competition with immobilised ligand | 1 µM | 78 |
